Assay results published in ChEMBL document CHEMBL1149824, “Tasumatrols U-Z, taxane diterpene esters from Taxus sumatrana” (2008).
≈ marks a conversion by molar mass, not a printed value. Calls of active or inactive are those of the source. No cut-off for these calls is given here.

Columns and labels:
Format in all cases: functional
Settings in all cases: for EC50: read-out: ED50 (the source's name)
[1] = system: HEp-2; assay: Cytotoxicity against human Hep2 cells by MTT assay
How it was run: (§1)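 MTT assay on human tumor cell lines (Hep2/Hepa2 […], WiDr colon, HeLa cervical). ED50 is the concentration of test sample giving a 50% reduction in absorbance relative to untreated cells, in µg/mL. Camptothecin served as positive control.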

[2] = system: WiDr; assay: Cytotoxicity against human WiDr cells by MTT assay; how it was run: as §1
[3] = system: HeLa; assay: Cytotoxicity against human HeLa cells by MTT assay; how it was run: as §1

| SMILES | EC50 [1] [µg/mL] | EC50 [2] [µg/mL] | EC50 [3] [µg/mL] | Activity [1] | Activity [2] | Activity [3] |
| --- | --- | --- | --- | --- | --- | --- |
| CC(=O)O[C@@]12CO[C@@H]1C[C@H](O)[C@@]13COC(=O)[C@]1(O)C1=C(C)CC[C@@]1(C(C)(C)O)[C@@H](OC(=O)c1ccccc1)C32 (stereo partly specified) [TASUMATROL Y] | 3.5 (≈ 6.45 µM) | > 5 | > 5 |  |  |  |
| CC(=O)OC[C@@]12C([C@H](OC(=O)c3ccccc3)[C@]34C[C@H](O)C(C)=C3[C@@]1(O)C(=O)OC4(C)C)[C@]1(OC(C)=O)CO[C@@H]1C[C@@H]2O (stereo partly specified) |  |  |  | inactive | inactive | inactive |
| CC(=O)O[C@H]1C[C@H]2[C@@H](O)/C=C3\C[C@](C)(C(=O)[C@H](O)C(=C1C)C2(C)C)[C@@H](OC(C)=O)C[C@@H]3O |  |  |  | inactive | inactive | inactive |
| CC[C@@]1(O)C(=O)OCc2c1cc1n(c2=O)Cc2cc3ccccc3nc2-1 [CAMPTOTHECIN] | 0.02 (≈ 0.0574 µM) | 0.07 (≈ 0.201 µM) | 0.19 (≈ 0.545 µM) |  |  |  |
| CC(=O)OC[C@@]12C([C@H](OC(=O)c3ccccc3)[C@]34CCC(C)=C3[C@@]1(O)C(=O)OC4(C)C)[C@]1(OC(C)=O)CO[C@@H]1C[C@@H]2O (stereo partly specified) |  |  |  | inactive | inactive | inactive |
| CC(=O)O[C@H]1C[C@H]2OC[C@@]2(OC(C)=O)C2[C@H](OC(=O)c3ccccc3)[C@]3(C(C)(C)O)C[C@H](O)C(C)=C3[C@@]3(O)C(=O)OC[C@]213 (stereo partly specified) |  |  |  | inactive | inactive | inactive |
| CC1=C2[C@@]3(O)C(=O)OC(C)(C)[C@]2(CC1)[C@@H](O)C1[C@](O)(CO)[C@@H](OC(=O)c2ccccc2)C[C@H](O)[C@]13C (stereo partly specified) |  |  |  | inactive | inactive | inactive |
